# Assay results from the M2OR odorant receptor database.
# Biological target: T1, OR13C5 (Homo sapiens) (UniProt Q8NGS8)
# T1 sequence (whole entry): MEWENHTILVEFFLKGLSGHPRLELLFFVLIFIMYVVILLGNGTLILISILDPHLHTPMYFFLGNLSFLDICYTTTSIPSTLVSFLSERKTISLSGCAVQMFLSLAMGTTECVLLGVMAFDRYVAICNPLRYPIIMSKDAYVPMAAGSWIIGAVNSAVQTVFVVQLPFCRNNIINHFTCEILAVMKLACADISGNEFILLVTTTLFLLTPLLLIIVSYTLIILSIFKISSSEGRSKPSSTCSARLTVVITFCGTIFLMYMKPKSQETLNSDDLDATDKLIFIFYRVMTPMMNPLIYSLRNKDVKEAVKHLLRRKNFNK
# Conditions: stereoisomer not certain
# Method in brief: (§1)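 Each entry records the cell line, G-protein, co-transfected protein and tags used. Methods varied with the source, often transient luciferase assays in mammalian cell lines. A receptor–molecule pair is called responsive (active) if the original authors judged its signal statistically different from baseline and non-responsive (inactive) otherwise.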
row,Compound,odorant receptor agonist call
1,CC1=NC(C)C(C)S1 (stereo not given),inactive
2,CCCCC(S)C(C)CO (stereo not given),inactive
3,CC1=C(O)C(=O)OC1C (stereo not given),inactive
4,CC(CO)CS (stereo not given),active
5,Cc1cnc(C)c(C)n1,inactive
6,CCCCCC(=O)C(C)C(C)=O (stereo not given),inactive
7,CCC(S)C(C)CO (stereo not given),inactive
8,CC1CCCCCCCCCCCCC(=O)C1 (stereo not given),inactive
9,CCCCCCC=CCCC=O,inactive
10,CCC1OC(C)=C(O)C1=O (stereo not given),inactive
11,CCCCCC(S)C(C)CO (stereo not given),inactive
12,CC(=O)c1c(C)c([N+](=O)[O-])c(C(C)(C)C)c([N+](=O)[O-])c1C,inactive
13,CCC1OC(=O)C(O)=C1C (stereo not given),inactive
14,CCCC(S)CCOC(C)=O (stereo not given),inactive
15,CC1=C(O)C(=O)C(C)O1 (stereo not given),inactive

# Biological target: T2, OR13C8 (Homo sapiens) (UniProt Q8NGS7)
# T2 sequence (whole entry): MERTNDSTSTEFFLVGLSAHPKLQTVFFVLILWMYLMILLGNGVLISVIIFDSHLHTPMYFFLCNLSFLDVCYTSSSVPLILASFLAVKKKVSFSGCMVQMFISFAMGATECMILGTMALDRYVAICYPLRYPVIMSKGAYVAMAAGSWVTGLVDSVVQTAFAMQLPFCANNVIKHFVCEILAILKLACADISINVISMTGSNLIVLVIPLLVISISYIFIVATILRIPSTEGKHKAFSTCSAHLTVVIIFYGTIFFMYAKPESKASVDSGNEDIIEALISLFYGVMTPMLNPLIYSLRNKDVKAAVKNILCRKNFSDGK
# Conditions: stereoisomer not certain
# Method in brief: as §1
row,Compound,odorant receptor agonist call
1,CC1=NC(C)C(C)S1 (stereo not given),inactive
2,CCCCC(S)C(C)CO (stereo not given),inactive
3,CC1=C(O)C(=O)OC1C (stereo not given),inactive
4,CC(CO)CS (stereo not given),inactive
5,Cc1cnc(C)c(C)n1,inactive
6,CCCCCC(=O)C(C)C(C)=O (stereo not given),inactive
7,CCC(S)C(C)CO (stereo not given),inactive
8,CC1CCCCCCCCCCCCC(=O)C1 (stereo not given),inactive
9,CCCCCCC=CCCC=O,inactive
10,CCC1OC(C)=C(O)C1=O (stereo not given),inactive
11,CCCCCC(S)C(C)CO (stereo not given),inactive
12,CC(=O)c1c(C)c([N+](=O)[O-])c(C(C)(C)C)c([N+](=O)[O-])c1C,inactive
13,CCC1OC(=O)C(O)=C1C (stereo not given),inactive
14,CCCC(S)CCOC(C)=O (stereo not given),inactive
15,CC1=C(O)C(=O)C(C)O1 (stereo not given),inactive

# Biological target: T3, OR13C9 (Homo sapiens) (UniProt Q8NGT0)
# T3 sequence (whole entry): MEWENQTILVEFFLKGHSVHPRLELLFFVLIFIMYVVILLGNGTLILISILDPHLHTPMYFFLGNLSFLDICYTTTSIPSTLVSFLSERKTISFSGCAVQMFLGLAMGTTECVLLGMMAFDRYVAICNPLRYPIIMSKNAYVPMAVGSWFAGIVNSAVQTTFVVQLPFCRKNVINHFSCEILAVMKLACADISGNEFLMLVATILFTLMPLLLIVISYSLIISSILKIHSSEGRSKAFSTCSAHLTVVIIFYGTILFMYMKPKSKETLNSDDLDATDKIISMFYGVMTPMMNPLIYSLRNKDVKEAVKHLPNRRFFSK
# Conditions: stereoisomer not certain
# Method in brief: as §1
row,Compound,odorant receptor agonist call
1,CC1=NC(C)C(C)S1 (stereo not given),inactive
2,CCCCC(S)C(C)CO (stereo not given),inactive
3,CC1=C(O)C(=O)OC1C (stereo not given),inactive
4,CC(CO)CS (stereo not given),inactive
5,Cc1cnc(C)c(C)n1,inactive
6,CCCCCC(=O)C(C)C(C)=O (stereo not given),inactive
7,CCC(S)C(C)CO (stereo not given),inactive
8,CC1CCCCCCCCCCCCC(=O)C1 (stereo not given),inactive
9,CCCCCCC=CCCC=O,inactive
10,CCC1OC(C)=C(O)C1=O (stereo not given),inactive
11,CCCCCC(S)C(C)CO (stereo not given),active
12,CC(=O)c1c(C)c([N+](=O)[O-])c(C(C)(C)C)c([N+](=O)[O-])c1C,inactive
13,CCC1OC(=O)C(O)=C1C (stereo not given),inactive
14,CCCC(S)CCOC(C)=O (stereo not given),inactive
15,CC1=C(O)C(=O)C(C)O1 (stereo not given),inactive

# Biological target: T4, OR13D1 (Homo sapiens) (UniProt Q8NGV5)
# T4 sequence (whole entry): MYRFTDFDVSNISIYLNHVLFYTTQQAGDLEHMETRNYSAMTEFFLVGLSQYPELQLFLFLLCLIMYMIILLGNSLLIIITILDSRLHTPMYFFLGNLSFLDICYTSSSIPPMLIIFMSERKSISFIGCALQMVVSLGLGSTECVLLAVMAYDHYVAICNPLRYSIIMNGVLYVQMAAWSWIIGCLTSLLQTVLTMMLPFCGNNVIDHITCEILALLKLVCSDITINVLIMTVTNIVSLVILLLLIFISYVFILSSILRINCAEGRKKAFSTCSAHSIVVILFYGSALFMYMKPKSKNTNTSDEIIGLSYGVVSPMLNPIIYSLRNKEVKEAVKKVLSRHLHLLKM
# Conditions: stereoisomer not certain
# Method in brief: as §1
row,Compound,odorant receptor agonist call
1,CC1=NC(C)C(C)S1 (stereo not given),inactive
2,CCCCC(S)C(C)CO (stereo not given),inactive
3,CC1=C(O)C(=O)OC1C (stereo not given),inactive
4,CC(CO)CS (stereo not given),inactive
5,Cc1cnc(C)c(C)n1,inactive
6,CCCCCC(=O)C(C)C(C)=O (stereo not given),inactive
7,CCC(S)C(C)CO (stereo not given),inactive
8,CC1CCCCCCCCCCCCC(=O)C1 (stereo not given),inactive
9,CCCCCCC=CCCC=O,inactive
10,CCC1OC(C)=C(O)C1=O (stereo not given),inactive
11,CCCCCC(S)C(C)CO (stereo not given),inactive
12,CC(=O)c1c(C)c([N+](=O)[O-])c(C(C)(C)C)c([N+](=O)[O-])c1C,inactive
13,CCC1OC(=O)C(O)=C1C (stereo not given),inactive
14,CCCC(S)CCOC(C)=O (stereo not given),inactive
15,CC1=C(O)C(=O)C(C)O1 (stereo not given),inactive
